Measurements reported in ChEMBL document CHEMBL1127031, “Development of high-affinity 5-HT3 receptor antagonists. Structure-affinity relationships of novel 1,7-annelated indole derivatives” (J Med Chem, 1993).

Key:
[1] = target: T1, Serotonin 3 (5-HT3) receptor (Rattus norvegicus, UniProt P35563+Q9JJ16); experiment: Displacement of [3H]GR-65630 binding to 5-hydroxytryptamine 3 receptor in rat brain cortical membranes; format: cell membranes, Membrane
T1 sequence (P35563 whole entry): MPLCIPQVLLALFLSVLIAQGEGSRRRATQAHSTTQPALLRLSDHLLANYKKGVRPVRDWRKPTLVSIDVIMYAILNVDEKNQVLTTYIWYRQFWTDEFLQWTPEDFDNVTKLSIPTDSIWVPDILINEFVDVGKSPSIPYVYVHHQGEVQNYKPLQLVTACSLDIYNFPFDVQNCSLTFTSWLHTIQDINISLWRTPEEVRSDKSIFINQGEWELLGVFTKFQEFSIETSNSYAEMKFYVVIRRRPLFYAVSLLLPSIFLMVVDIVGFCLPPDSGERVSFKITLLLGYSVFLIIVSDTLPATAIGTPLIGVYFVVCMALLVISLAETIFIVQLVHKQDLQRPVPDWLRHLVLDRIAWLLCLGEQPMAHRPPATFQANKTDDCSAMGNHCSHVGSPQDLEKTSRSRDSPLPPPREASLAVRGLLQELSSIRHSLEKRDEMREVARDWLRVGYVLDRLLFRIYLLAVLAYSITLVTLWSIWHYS
T1 sequence (Q9JJ16 whole entry): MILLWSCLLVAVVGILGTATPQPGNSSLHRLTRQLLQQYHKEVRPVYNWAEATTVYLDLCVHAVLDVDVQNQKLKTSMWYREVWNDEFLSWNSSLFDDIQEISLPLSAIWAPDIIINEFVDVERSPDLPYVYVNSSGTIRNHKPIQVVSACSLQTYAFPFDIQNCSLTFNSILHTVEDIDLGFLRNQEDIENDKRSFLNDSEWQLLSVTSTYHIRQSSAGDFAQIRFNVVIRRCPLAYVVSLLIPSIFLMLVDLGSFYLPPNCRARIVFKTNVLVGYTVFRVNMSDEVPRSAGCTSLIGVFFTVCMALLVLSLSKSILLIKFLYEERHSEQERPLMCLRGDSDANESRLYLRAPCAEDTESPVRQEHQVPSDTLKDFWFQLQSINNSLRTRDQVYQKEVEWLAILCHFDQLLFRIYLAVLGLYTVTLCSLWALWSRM
How it was run: (§1)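 Radioligand displacement on membrane preparations with glass-fibre filtration and liquid scintillation counting of tritium after overnight equilibration. Four to six test concentrations were used. IC50 came from log-probit linear regression. Ki = IC50/(1 + S/Kd), where S is the [3H]label concentration. Ki is the mean of at least three independent experiments run on different days with different membrane preparations.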

Histamine H3 receptor = Histamine H3 receptor (Rattus norvegicus, UniProt Q9QYN8); experiment: The binding affinity was measured on histamine H3 receptor using [3H]- N-Me-histam as radioligand.
[2] = target: Glutamate receptor ionotropic, NMDA 2C (Rattus norvegicus, UniProt Q00961); experiment: The binding affinity was measured on NMDA receptor using [3H]- CGS-19755 as radioligand.
[3] = target: T2, Voltage-gated L-type calcium channel (Rattus norvegicus, UniProt P22002+Q02485+P27732); experiment: Inhibition of [3H]nitrendipine binding to L-type calcium channel dihydropyridine site of rat brain
How it was run: (§2)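 Radioligand displacement on tissue membrane suspensions, with 4–6 concentrations of unlabeled test drug. Bound label was collected on GF/B glass-fibre filters, equilibrated overnight in scintillant, and counted for tritium. […] Ki = IC50/(1 + S/Kd), where S is the label concentration. Each value is the mean of ≥3 independent experiments on different days with different membrane preparations.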

D(1A) dopamine receptor = D(1A) dopamine receptor (Rattus norvegicus, UniProt P18901); experiment: The binding affinity was measured on dopamine receptor D1 using [3H]- dopamine as radioligand.
D(1A) dopamine receptor, sequence (P18901 whole entry): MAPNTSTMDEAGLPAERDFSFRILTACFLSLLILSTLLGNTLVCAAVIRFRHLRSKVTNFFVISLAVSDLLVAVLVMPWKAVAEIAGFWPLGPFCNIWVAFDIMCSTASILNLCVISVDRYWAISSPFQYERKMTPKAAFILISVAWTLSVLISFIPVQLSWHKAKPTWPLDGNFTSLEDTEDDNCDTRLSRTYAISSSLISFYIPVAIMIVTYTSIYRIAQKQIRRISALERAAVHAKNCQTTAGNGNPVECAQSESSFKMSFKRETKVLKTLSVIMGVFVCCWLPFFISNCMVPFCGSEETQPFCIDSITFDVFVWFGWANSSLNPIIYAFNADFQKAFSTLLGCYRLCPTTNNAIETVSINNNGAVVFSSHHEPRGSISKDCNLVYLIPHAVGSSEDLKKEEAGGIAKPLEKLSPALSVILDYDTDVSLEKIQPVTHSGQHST

[4] = target: Sigma non-opioid intracellular receptor 1 (Rattus norvegicus, UniProt Q9R0C9); experiment: The binding affinity was measured on sigma receptor using [3H]- (+)-3-PPP as radioligand.
Sigma non-opioid intracellular receptor 1, sequence (Q9R0C9 whole entry): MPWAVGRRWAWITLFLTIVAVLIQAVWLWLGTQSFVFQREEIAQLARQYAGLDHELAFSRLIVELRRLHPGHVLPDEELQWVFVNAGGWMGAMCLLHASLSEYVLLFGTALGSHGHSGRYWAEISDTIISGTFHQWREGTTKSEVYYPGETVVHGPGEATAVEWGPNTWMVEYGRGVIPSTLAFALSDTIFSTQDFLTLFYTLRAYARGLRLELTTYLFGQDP

Rattus norvegicus [5] = species on record: Rattus norvegicus; experiment: The pA2 is the negative logarithm of the molar concentration of an antagonist which necessitates the doubling of the agonist dose to couteract the effect of that antagonist and restore the original response was measured in rat isolated vagus nerve test.; format: functional; settings: read-out: pA2 (converted)
[6] = target: Thyrotropin-releasing hormone receptor (Rattus norvegicus, UniProt Q01717); experiment: The binding affinity was measured on TRH receptor using [3H]- MeTRH as radioligand.
Thyrotropin-releasing hormone receptor, sequence (Q01717 whole entry): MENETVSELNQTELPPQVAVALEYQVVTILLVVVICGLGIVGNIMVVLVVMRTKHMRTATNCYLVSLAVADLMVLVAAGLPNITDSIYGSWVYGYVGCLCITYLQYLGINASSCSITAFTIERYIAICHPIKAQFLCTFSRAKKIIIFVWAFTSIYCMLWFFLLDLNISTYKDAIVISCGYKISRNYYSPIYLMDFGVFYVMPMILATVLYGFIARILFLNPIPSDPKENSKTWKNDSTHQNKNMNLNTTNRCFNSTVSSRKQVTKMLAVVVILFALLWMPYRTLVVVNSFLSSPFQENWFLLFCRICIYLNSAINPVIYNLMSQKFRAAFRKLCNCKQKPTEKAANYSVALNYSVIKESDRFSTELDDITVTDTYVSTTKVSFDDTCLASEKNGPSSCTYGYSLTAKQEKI

[7] = target: GABA-A receptor; anion channel; experiment: Displacement of [3H]- Diazepam from rat GABA-A benzodiazepine receptor; format: protein-complex assay; how it was run: as §1
[8] = target: Muscarinic acetylcholine receptor M2 (Rattus norvegicus, UniProt P10980); experiment: The binding affinity was measured on muscarine M2 receptor using [3H]- N-Me-SCOPOL as radioligand.; how it was run: as §2
[9] = target: Alpha-2A adrenergic receptor (Rattus norvegicus, UniProt P22909); experiment: The binding affinity was measured on alpha-2-adrenergic receptor using [3H]- clonidine as radioligand.
D(2) dopamine receptor = D(2) dopamine receptor (Rattus norvegicus, UniProt P61169); experiment: The binding affinity was measured on dopamine receptor D2 using [3H]- spiperone as radioligand.
D(2) dopamine receptor, sequence (P61169 whole entry): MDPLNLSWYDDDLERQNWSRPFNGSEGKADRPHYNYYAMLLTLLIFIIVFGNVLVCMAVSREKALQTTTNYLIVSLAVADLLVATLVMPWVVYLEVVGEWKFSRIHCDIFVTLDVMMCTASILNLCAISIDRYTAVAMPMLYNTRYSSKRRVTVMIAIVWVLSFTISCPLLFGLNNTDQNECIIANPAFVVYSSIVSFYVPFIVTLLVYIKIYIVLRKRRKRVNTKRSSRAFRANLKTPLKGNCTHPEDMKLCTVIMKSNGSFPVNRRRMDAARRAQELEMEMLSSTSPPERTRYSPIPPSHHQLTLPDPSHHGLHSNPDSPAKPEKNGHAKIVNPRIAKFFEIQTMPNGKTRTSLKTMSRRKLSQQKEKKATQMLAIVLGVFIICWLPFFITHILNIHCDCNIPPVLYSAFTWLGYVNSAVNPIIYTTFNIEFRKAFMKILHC

[10] = The binding affinity was measured on Na+2(BTX)brain receptor using [3H]- batrachotox as radioligand.; set-up: species or system Rattus norvegicus
[11] = target: Interleukin-6 receptor subunit alpha (Rattus norvegicus, UniProt P22273); experiment: The binding affinity was measured on […] receptor using [3H]- IL-6 as radioligand.; how it was run: as §2
Mu-type opioid receptor = Mu-type opioid receptor (Rattus norvegicus, UniProt P33535); experiment: The binding affinity was measured on mu-opiate receptor using [3H]- naloxone as radioligand.
Mu-type opioid receptor, sequence (P33535 whole entry): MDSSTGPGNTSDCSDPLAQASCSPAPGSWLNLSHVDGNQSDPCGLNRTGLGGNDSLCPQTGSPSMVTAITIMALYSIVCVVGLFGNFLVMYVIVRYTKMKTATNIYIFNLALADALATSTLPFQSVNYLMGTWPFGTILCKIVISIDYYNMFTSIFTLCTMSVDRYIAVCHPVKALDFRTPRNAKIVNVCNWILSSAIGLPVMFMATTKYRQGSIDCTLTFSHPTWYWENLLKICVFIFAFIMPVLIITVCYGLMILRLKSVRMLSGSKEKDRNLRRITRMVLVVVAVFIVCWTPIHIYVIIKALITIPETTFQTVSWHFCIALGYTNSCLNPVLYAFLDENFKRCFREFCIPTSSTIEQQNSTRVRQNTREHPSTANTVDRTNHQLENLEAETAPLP

[12] = The binding affinity was measured on glycine strych. ins receptor using [3H]- 5,7-diClkyn.acid as radioligand.; set-up: species or system Rattus norvegicus
Histamine H1 receptor = Histamine H1 receptor (Rattus norvegicus, UniProt P31390); experiment: The binding affinity was measured on histamine H1 receptor using [3H]- mepyramine as radioligand.
Histamine H1 receptor, sequence (P31390 whole entry): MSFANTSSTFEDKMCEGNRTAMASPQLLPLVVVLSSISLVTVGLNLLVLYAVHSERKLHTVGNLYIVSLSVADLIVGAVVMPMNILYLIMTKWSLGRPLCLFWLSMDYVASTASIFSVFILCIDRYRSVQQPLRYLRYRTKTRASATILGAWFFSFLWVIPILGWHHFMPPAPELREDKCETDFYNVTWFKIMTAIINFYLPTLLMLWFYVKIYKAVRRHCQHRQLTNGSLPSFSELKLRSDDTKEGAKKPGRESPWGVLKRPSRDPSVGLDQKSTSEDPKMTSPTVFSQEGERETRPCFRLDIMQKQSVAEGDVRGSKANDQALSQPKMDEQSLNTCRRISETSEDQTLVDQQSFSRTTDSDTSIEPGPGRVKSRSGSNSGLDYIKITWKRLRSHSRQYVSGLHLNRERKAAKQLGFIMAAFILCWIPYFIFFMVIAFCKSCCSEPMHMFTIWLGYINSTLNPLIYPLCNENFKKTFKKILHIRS

[13] = target: Delta-type opioid receptor (Rattus norvegicus, UniProt P33533); experiment: The binding affinity was measured on delta-opiate receptor using [3H]- dadle as radioligand.
Delta-type opioid receptor, sequence (P33533 whole entry): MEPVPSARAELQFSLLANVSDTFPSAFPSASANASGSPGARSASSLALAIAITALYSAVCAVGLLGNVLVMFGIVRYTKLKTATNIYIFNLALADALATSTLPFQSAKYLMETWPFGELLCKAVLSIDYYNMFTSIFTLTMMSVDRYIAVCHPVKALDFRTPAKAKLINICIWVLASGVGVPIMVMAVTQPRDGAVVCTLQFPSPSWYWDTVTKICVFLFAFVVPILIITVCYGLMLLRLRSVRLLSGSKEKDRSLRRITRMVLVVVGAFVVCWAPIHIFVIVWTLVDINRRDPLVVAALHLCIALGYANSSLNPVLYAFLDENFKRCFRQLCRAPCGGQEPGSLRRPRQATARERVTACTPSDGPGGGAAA

[14] = target: GABA-A receptor; anion channel; experiment: Displacement of [3H]DH-muscimol from rat GABA-A receptor; format: protein-complex assay; how it was run: as §1
[15] = target: Gastrin/cholecystokinin type B receptor (Rattus norvegicus, UniProt P30553); experiment: The binding affinity was measured on cholecystokinin type B receptor using [3H]- CCK-8 as radioligand.
[16] = target: T2, Voltage-gated L-type calcium channel; experiment: Inhibition of [3H]D-888 binding to L-type calcium channel verapamil site of rat brain; how it was run: as §2
Cavia porcellus = species on record: Cavia porcellus; experiment: The pA2 is the negative logarithm of the molar concentration of an antagonist which necessitates the doubling of the agonist dose to couteract the effect of that antagonist and restore the original response was measured in guinea pig isolated ileu m test.
Mus musculus = species on record: Mus musculus; experiment: Lowest effective dose affecting behavioral parameter in at least half of the animals.
[17] = target: Cholecystokinin receptor type A (Rattus norvegicus, UniProt P30551); experiment: The binding affinity was measured on cholecystokinin type A receptor using [3H]- CCK-8 as radioligand.
Cholecystokinin receptor type A, sequence (P30551 whole entry): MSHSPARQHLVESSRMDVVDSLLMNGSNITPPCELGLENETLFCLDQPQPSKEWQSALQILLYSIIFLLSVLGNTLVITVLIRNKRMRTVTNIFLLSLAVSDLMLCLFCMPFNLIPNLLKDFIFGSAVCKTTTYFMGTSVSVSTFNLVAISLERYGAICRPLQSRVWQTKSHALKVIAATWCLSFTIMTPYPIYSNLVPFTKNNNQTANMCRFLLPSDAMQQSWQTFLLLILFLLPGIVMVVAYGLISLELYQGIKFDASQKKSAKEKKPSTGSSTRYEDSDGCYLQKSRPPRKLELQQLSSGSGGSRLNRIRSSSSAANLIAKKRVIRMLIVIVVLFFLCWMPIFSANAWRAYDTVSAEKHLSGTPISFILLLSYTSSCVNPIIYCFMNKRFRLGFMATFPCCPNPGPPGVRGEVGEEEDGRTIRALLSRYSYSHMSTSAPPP

[18] = target: Kappa-type opioid receptor (Rattus norvegicus, UniProt P34975); experiment: The binding affinity was measured on kappa-opiate receptor using [3H]- EKC as radioligand.
Kappa-type opioid receptor, sequence (P34975 whole entry): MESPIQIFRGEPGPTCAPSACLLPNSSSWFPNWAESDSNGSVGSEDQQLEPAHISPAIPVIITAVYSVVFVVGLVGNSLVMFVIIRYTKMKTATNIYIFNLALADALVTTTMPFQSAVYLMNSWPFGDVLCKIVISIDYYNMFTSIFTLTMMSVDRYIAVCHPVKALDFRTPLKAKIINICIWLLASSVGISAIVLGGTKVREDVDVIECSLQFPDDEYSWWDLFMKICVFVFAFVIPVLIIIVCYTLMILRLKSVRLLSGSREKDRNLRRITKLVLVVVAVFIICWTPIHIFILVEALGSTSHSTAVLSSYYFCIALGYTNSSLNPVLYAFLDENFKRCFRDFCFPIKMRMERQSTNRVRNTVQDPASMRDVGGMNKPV

D(3) dopamine receptor = D(3) dopamine receptor (Rattus norvegicus, UniProt P19020); experiment: The binding affinity was measured on dopamine receptor D3 using [3H]- spiperone as radioligand.
D(3) dopamine receptor, sequence (P19020 whole entry): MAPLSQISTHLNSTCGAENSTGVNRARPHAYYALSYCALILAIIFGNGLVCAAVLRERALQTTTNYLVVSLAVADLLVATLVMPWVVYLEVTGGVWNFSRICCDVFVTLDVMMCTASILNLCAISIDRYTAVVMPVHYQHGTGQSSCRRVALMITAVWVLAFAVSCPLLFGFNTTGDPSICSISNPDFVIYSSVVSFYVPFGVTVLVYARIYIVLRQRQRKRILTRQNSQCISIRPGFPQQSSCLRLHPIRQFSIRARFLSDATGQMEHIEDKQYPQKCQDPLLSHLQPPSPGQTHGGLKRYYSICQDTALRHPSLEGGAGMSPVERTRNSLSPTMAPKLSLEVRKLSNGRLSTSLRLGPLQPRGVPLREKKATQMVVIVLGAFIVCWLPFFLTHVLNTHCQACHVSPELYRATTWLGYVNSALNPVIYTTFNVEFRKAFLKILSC

[19] = target: Muscarinic acetylcholine receptor M1 (Rattus norvegicus, UniProt P08482); experiment: The binding affinity was measured on muscarine M1 receptor using [3H]- pirenzepine as radioligand.
Rattus norvegicus [20] = species on record: Rattus norvegicus; experiment: Dose of antagonist which inhibits the by the 2-Me-5-HT induced slowing of the heart rate by 10 beats/5 s.; format: functional
How it was run: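 Von Bezold-Jarisch reflex test in unrestrained conscious rats, with the compound given orally. The bradycardia (slowing of heart rate) was induced by 2-Me-5-HT. The value is the antagonist dose that reduces this slowing by 10 beats/5 s.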

Adrenergic receptor beta = Adrenergic receptor beta (Rattus norvegicus, UniProt P18090+P10608+P26255); experiment: The binding affinity was measured on beta-1,2-adrenergic receptor using [3H]- DHA as radioligand.; format: protein assay
[21] = target: Muscarinic acetylcholine receptor M3 (Rattus norvegicus, UniProt P08483); experiment: The binding affinity was measured on muscarine M3 receptor using [3H]- N-Me-SCOPOL as radioligand.
Muscarinic acetylcholine receptor M3, sequence (P08483 whole entry): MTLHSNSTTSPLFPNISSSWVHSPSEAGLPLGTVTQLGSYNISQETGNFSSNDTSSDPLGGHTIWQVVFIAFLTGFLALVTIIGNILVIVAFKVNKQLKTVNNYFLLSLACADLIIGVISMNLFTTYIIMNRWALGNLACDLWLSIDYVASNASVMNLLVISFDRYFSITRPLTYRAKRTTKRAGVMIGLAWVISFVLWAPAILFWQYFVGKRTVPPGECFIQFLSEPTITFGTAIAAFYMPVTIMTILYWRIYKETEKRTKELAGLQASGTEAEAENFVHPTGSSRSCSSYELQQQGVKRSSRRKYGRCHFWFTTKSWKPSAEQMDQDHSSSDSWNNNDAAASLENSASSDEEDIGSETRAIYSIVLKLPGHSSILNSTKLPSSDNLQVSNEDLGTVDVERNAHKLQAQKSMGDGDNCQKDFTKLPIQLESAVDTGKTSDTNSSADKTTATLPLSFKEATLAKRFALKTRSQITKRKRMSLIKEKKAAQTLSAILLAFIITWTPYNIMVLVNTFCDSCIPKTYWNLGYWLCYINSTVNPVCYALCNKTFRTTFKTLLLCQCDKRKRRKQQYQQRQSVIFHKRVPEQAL

[22] = The binding affinity was measured on melatonin receptor using [3H]- 2-iodo-melat as radioligand.
[23] = The binding affinity was measured on substance P as radioligand.; set-up: species or system Rattus norvegicus

For `Cc1[nH]cnc1CCC(=O)c1cn(C)c2ccccc12`, the Ki [1] was 280 pM.
Work on `Cc1nc[nH]c1CCC(=O)c1cn2c3c(cccc13)SCC2` yielded a Ki [1] of 190 pM.
For `Cc1[nH]cnc1CCC(=O)c1cn2c3c(cccc13)CCC2`, the Ki [1] was 75 pM.
Work on `Cc1[nH]cnc1CCC(=O)c1cn2c3c(cccc13)CCCC2` yielded a Ki [1] of 330 pM.
For `Cc1nccn1CC1CCc2c(c3cccc4c3n2CCO4)C1=O` (racemic), the Ki [1] was 1300 pM.
For `Cc1nccn1CC1CCc2c(c3cccc4c3n2CCCCC4)C1=O` (racemic), the Ki [1] was 1100 pM.
`Cc1nccn1CC1CCc2c(c3cccc4c3n2CCS4)C1=O` (racemic) showed a Ki [1] of 770 pM.
In the case of `Cc1nccn1CC1CCc2c(c3cccc4c3n2CCCC4)C1=O` (racemic), the Ki [1] is reported as 750 pM.
With `Cc1nccn1CC1CCc2c(c3cccc4c3n2CC4)C1=O` (racemic) the Ki [1] was 230 pM.
With `Cc1nccn1CC1CCc2c(c3cccc4c3n2CCCC4)C1=O` (single isomer, unassigned; (+)) the Ki [1] was 930 pM.
Compound `Cc1nccn1CC1CCc2c(c3cccc4c3n2CCCC4)C1=O` (single isomer, unassigned; (-)) has a Ki [1] of 640 pM.
For `Cc1nccn1C[C@H]1CCc2c(c3cccc4c3n2CCC4)C1=O` [CILANSETRON], the Ki (Histamine H3 receptor) was over 10 µM, the Ki [2] was over 10 µM and the Ki [3] was over 10 µM. For the same compound, the Ki (D(1A) dopamine receptor) was over 10 µM, the Ki [4] was 0.34 µM and the Kb (Rattus norvegicus [5]) was 0.000115 µM. It also gave a Ki [6] of over 10 µM, a Ki [7] of over 10 µM and a Ki [8] of over 10 µM. The Ki [9] was over 10 µM, the Ki (D(2) dopamine receptor) was over 10 µM and the Ki [10] was over 10 µM. It also gave a Ki [11] of over 10 µM, a Ki (Mu-type opioid receptor) of 8.5 µM and a Ki [12] of over 10 µM. For the same compound, the Ki (Histamine H1 receptor) was 6.5 µM, the Ki [13] was over 10 µM and the Ki [14] was over 10 µM. The Ki [15] was over 10 µM, the Ki [16] was 5.4 µM and the Kb (Cavia porcellus) was 0.0158 µM. It also gave an LED (Mus musculus) of 30 mg/kg, a Ki [17] of over 10 µM and a Ki [18] of over 10 µM. The Ki (D(3) dopamine receptor) was over 10 µM, the Ki [19] was 0.91 µM and the ED10 (Rattus norvegicus [20]) was 0.026 mg/kg. The Ki (Adrenergic receptor beta) was over 10 µM, the Ki [21] was over 10 µM and the Ki [22] was over 10 µM. The Ki [23] was over 10 µM.
`Cc1nccn1CC1CCc2c(c3ccccc3n2C)C1=O` (stereo not drawn) [ONDANSETRON] gave a Ki (Histamine H3 receptor) of over 10 µM, a Ki [2] of over 10 µM and a Ki [3] of over 10 µM. For the same compound, the Ki (D(1A) dopamine receptor) was over 10 µM, the Ki [4] was 0.68 µM and the Kb (Rattus norvegicus [5]) was 0.00102 µM. The Ki [6] was over 10 µM, the Ki [7] was over 10 µM and the Ki [8] was over 10 µM. The Ki [9] was over 10 µM, the Ki (D(2) dopamine receptor) was over 10 µM and the Ki [10] was over 10 µM. The Ki [11] was over 10 µM, the Ki (Mu-type opioid receptor) was 2.9 µM and the Ki [12] was over 10 µM. It also gave a Ki (Histamine H1 receptor) of over 10 µM, a Ki [13] of over 10 µM and a Ki [14] of over 10 µM. The Ki [15] was over 10 µM, the Ki [16] was over 10 µM and the Kb (Cavia porcellus) was 0.158 µM. The LED (Mus musculus) was 3 mg/kg, the Ki [17] was over 10 µM and the Ki [18] was over 10 µM. It also gave a Ki (D(3) dopamine receptor) of over 10 µM, a Ki [19] of 5.1 µM and an ED10 (Rattus norvegicus [20]) of 0.165 mg/kg. The Ki (Adrenergic receptor beta) was over 10 µM, the Ki [21] was over 10 µM and the Ki [22] was over 10 µM. The Ki [23] was over 10 µM.
